Screening results from PubChem.
T cruzi repl: T. cruzi replication inhibition. hit rate 1.4% among 300,000. inhibition, % (concentration not given with the values). T. cruzi beta-gal in NIH3T3, luminescence, 90 h;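 active means mean inhibition across valid replicates above about 55%, limit read from the data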;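 further: signal also drops with host cell toxicity which is not excluded here; 0% = plate median of DMSO wells and 100% = zero luminescence signal; higher percent means less beta-gal luminescence so fewer parasites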
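Incubation – ≥90 h infection period, 3 h prior cell attachment · System – NIH/3T3 fibroblasts plus reporter T. cruzi · Doses – compound pinned at 50 nL/well, DMSO · Read-out basis – percent inhibition of parasite-derived β-gal signal · Signal – luminescent β-galactosidase signal after 60 min lysis · Also added – 5000 T. cruzi trypomastigotes/well · Medium – Low-serum DMEM with 2% FBS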
MEKK2 mut-MEK5: signal of MEK5 binding to mutant human MEKK2 PB1 domain; bead flow cytometry, Alexa488-MEK5 binding to MEKK2 mutant; percent response, % at 10 µM; hit rate 0.35% among 290,000; in the data active means percent response above about 24%, passing the limit was not always enough
MEKK2wt PB1 HTS: raises or lowers MEK5 binding to wildtype human MEKK2 PB1 domain; Q9Y2U5; bead flow cytometry, Alexa488-MEK5 binding to MEKK2 WT; actives lie on both sides; binding response (% of control), % at 10 µM; hit rate 1.1% among 290,000; in the data active means binding response below about 67% or above about 130%
MEKK3 PB1 HTS: MEKK3-MEK5 PB1 interaction, increase or decrease | Q99759 | bead-based flow cytometry, Alexa488-MEK5 binding to MEKK3; actives lie on both sides; 0 = blocked by unlabeled MEK5, 100 = vehicle | binding response (% of control), % at 10 µM | hit rate 1.4% among 290,000;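 active means binding response more than 3 SD above or below the average of its plate-row segment, actives on both sides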;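 further: Alexa488 bead fluorescence after subtracting the streptavidin-only scavenger bead signal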
Target sequence (Q99759 whole entry, looked up): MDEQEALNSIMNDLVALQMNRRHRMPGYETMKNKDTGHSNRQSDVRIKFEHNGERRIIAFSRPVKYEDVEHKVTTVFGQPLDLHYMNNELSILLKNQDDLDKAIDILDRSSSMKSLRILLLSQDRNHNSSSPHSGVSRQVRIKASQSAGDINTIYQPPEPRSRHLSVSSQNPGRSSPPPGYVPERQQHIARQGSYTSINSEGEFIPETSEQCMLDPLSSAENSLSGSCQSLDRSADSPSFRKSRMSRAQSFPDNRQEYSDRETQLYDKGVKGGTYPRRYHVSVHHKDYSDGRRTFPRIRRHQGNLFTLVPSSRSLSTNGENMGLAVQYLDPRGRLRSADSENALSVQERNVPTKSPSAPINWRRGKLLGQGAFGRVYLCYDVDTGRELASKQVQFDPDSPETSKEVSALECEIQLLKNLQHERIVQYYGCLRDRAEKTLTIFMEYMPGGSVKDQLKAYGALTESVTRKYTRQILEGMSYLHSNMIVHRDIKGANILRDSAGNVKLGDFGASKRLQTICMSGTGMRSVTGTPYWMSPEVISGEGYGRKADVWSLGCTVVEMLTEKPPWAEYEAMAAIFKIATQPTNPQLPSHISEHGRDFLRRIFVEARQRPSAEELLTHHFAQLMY
HCV NS3 hel inh: blocks Hepatitis C virus NS3 helicase unwinding; hit rate 0.56% among 290,000; inhibition, % at 10.9 µM; NS3 helicase DNA unwinding, Cy5 molecular beacon fluorescence;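 active means inhibition above the mean of all tested compounds plus 3 SD, set per campaign, cut at about 35% in these data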;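 further: 0% = DMSO wells and 100% = thioflavine S control wells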
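Control set: DMSO versus 110 µM thioflavine S; Material: NS3 helicase fragment of HCV; Measured by: Cy5 fluorescence at 0 and 60 min, beacon hairpin quenching; Read-out basis: percent inhibition from t60/t0 fluorescence ratio; Times: reaction time 60 min, 25 °C; Repeats: single replicate; Compound dosing: single dose, 10.9 µM nominal final, DMSO 0.8% final.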
DNA FID counter: counter-screen for HCV NS3 helicase inhibitors: DNA intercalator displacement; DNA fluorescent intercalator displacement, fluorescence; AID 1845; hit rate 0.17% among 290,000; inhibition, % at 7.9 µM; in the data active means inhibition above about 37%;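 further: 0% = vehicle and 100% = reference compound; higher means more ethidium bromide displaced from hairpin DNA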
MEKK2wt confirm: raises or lowers MEK5 binding to wildtype human MEKK2, retest. binding response (% of control), % at 10 µM. bead flow cytometry, Alexa488-MEK5 binding to MEKK2 WT; actives lie on both sides. AID 1892. shares compounds with MEKK3 PB1 HTS. hit rate 2.4% among 5,900; in the data active means binding response below about 16% or above about 210%; inactive means in between
MEKK2mut-MEK5: signal of MEK5 binding to mutant human MEKK2, retest; hit rate 2% among 5,900; percent response, % at 10 µM; bead flow cytometry, Alexa488-MEK5 binding to MEKK2 mutant; AID 1893; shares compounds with MEKK3 PB1 HTS; in the data active means percent response mostly above about 71%, no sharp cut-off; inactive means mostly below about 38%;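 further: higher means compound restores mutant binding toward wildtype level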
MEKK3 confirm: MEKK3-MEK5 PB1 inhibition, single concentration confirmation; shares compounds with MEKK3 PB1 HTS; bead flow cytometry, Alexa488-MEK5 binding to MEKK3; stronger effect = lower value; binding response (% of control), % at 10 µM; hit rate 1.8% among 5,900; AID 1894;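 active means binding response below 72% of control, or above a set upper limit, though filed actives all read lower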;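 further: 100% = DMSO only wells and 0% = binding blocked by excess unlabeled MEK5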
An asterisk follows results filed as active; [ ] = another dose, or the depositor's remark. Sampled rows, rich in hits. Any-hit rate of the full collection: about 4.1%.

Results for COc1ccc(S(=O)(=O)Nc2c(C)n(C)n(-c3ccccc3)c2=O)cc1C(=O)O ?
T cruzi repl: 0; MEKK2 mut-MEK5: 0; MEKK2wt PB1 HTS: 110; MEKK3 PB1 HTS: 105; HCV NS3 hel inh: 30; DNA FID counter: -2

What do the screens show for `CCCc1nn(C)c(C(=O)Nc2cccc3ccccc23)c1Cl`?
T cruzi repl: -12; MEKK2 mut-MEK5: 1; MEKK2wt PB1 HTS: 107; MEKK3 PB1 HTS: 131*; HCV NS3 hel inh: 8; DNA FID counter: -23; MEKK2wt confirm: 105; MEKK2mut-MEK5: 0; MEKK3 confirm: 109

What do the screens show for `COc1ccc(/C=C(/NC(=O)c2ccccc2)C(=O)N/N=C/c2ccncc2)cc1`?
T cruzi repl: -12; MEKK2 mut-MEK5: -15; MEKK2wt PB1 HTS: 2.0*[inhibitor]; MEKK3 PB1 HTS: 2.0*[inhibitor]; HCV NS3 hel inh: 4; DNA FID counter: -10; MEKK2wt confirm: 102; MEKK2mut-MEK5: 3; MEKK3 confirm: 102

Results for O=C(O)c1ccccc1-c1ccccc1C(=O)Nc1ccc2c(c1)CCC2 ?
T cruzi repl: -13; MEKK2 mut-MEK5: 3; MEKK2wt PB1 HTS: 105; MEKK3 PB1 HTS: 101; HCV NS3 hel inh: 14; DNA FID counter: -26

How did O=C(Nc1ccon1)c1cccc(C(F)(F)F)c1 do in these assays?
T cruzi repl: -4; MEKK2 mut-MEK5: -3; MEKK2wt PB1 HTS: 77; MEKK3 PB1 HTS: 70*[inhibitor]; HCV NS3 hel inh: 6; DNA FID counter: 0; MEKK2wt confirm: 96; MEKK2mut-MEK5: -4; MEKK3 confirm: 102

Results for COc1ccc(N2C3=C(CC4=C2CCCC4=O)C(=O)CCC3)cc1 ?
T cruzi repl: 10; MEKK2 mut-MEK5: 3; MEKK2wt PB1 HTS: 99; MEKK3 PB1 HTS: 108; HCV NS3 hel inh: 28; DNA FID counter: -3

What do the screens show for `CCOC(=O)C(CCCP(=O)(c1ccccc1)c1ccccc1)(NC(C)=O)C(=O)OCC`?
T cruzi repl: -31; MEKK2 mut-MEK5: -3; MEKK2wt PB1 HTS: 100; MEKK3 PB1 HTS: 102; HCV NS3 hel inh: 0; DNA FID counter: -32

What do the screens show for `COC(=O)c1sc(N2C(=O)C(=O)/C(=C(/O)c3ccc(C)cc3)C2c2ccco2)nc1C` (stereo unspecified)?
T cruzi repl: 0; MEKK2 mut-MEK5: -3; MEKK2wt PB1 HTS: 94; MEKK3 PB1 HTS: 95; HCV NS3 hel inh: 27; DNA FID counter: -30

Results for COC(=O)c1sc(-c2ccc(Cl)cc2)cc1NC(=O)c1ccccc1C(=O)O ?
T cruzi repl: 11; MEKK2 mut-MEK5: -14; MEKK2wt PB1 HTS: 67; MEKK3 PB1 HTS: 66*[inhibitor]; HCV NS3 hel inh: 18; DNA FID counter: -18; MEKK2wt confirm: 104; MEKK2mut-MEK5: 3; MEKK3 confirm: 105

What do the screens show for `CC1(C)CC(=O)C(C#N)=C(NCCCO)C1`?
T cruzi repl: -13; MEKK2 mut-MEK5: -3; MEKK2wt PB1 HTS: 90; MEKK3 PB1 HTS: 89; HCV NS3 hel inh: 6; DNA FID counter: -3

What do the screens show for `Cc1ccc(SCc2nc3ccccc3n2CC(=O)Nc2ccc(Cl)cc2)cc1`?
T cruzi repl: inconclusive; MEKK2 mut-MEK5: 26*; MEKK2wt PB1 HTS: 136*; MEKK3 PB1 HTS: 106; HCV NS3 hel inh: -21; DNA FID counter: 0; MEKK2wt confirm: 121; MEKK2mut-MEK5: 18; MEKK3 confirm: 111

What do the screens show for `COC(=O)c1ccc(CN(c2ccccn2)S(=O)(=O)c2ccccc2)cc1`?
T cruzi repl: -17; MEKK2 mut-MEK5: 9; MEKK2wt PB1 HTS: 126; MEKK3 PB1 HTS: 132*; HCV NS3 hel inh: 0; DNA FID counter: -15; MEKK2wt confirm: 94; MEKK2mut-MEK5: -5; MEKK3 confirm: 99

Results for CC(C)N(C)CCOC(=O)C1COc2ccccc2O1 (stereo unspecified) ?
T cruzi repl: 5; MEKK2 mut-MEK5: 28; MEKK2wt PB1 HTS: 116; MEKK3 PB1 HTS: 131*; HCV NS3 hel inh: -4; DNA FID counter: 6; MEKK2wt confirm: 93; MEKK2mut-MEK5: -13; MEKK3 confirm: 92

Results for O=C(Nc1ccc(C(F)(F)F)cc1)C1CCN(c2cnccn2)CC1 ?
T cruzi repl: 21; MEKK2 mut-MEK5: 3; MEKK2wt PB1 HTS: 98; MEKK3 PB1 HTS: 103; HCV NS3 hel inh: 3; DNA FID counter: -2

How did Cc1ccc(S(=O)(=O)N2CCN(CC(=O)N/N=C\C(Cl)=C\c3ccccc3)CC2)cc1 do in these assays?
T cruzi repl: -8; MEKK2 mut-MEK5: 0; MEKK2wt PB1 HTS: 106; MEKK3 PB1 HTS: 137*; HCV NS3 hel inh: -2; DNA FID counter: -2; MEKK2wt confirm: 96; MEKK2mut-MEK5: -5; MEKK3 confirm: 99

What do the screens show for `CCCCOc1ccc(C)cc1CN(CCO)CCO`?
T cruzi repl: -6; MEKK2 mut-MEK5: -2; MEKK2wt PB1 HTS: 94; MEKK3 PB1 HTS: 93; HCV NS3 hel inh: -4; DNA FID counter: 0

Results for O=C(Cn1nnc(-c2cccs2)n1)NNC(=O)c1ccccc1Cl ?
T cruzi repl: 2; MEKK2 mut-MEK5: 24; MEKK2wt PB1 HTS: 112; MEKK3 PB1 HTS: 128*; HCV NS3 hel inh: -10; DNA FID counter: -5; MEKK2wt confirm: 101; MEKK2mut-MEK5: 1; MEKK3 confirm: 100

Results for NC(=O)CC(NC(=O)c1cccc(Br)c1)c1ccc(N2CCC(N3CCCC3)CC2)c([N+](=O)[O-])c1 (stereo unspecified) ?
T cruzi repl: -4; MEKK2 mut-MEK5: 21; MEKK2wt PB1 HTS: 153*; MEKK3 PB1 HTS: 110; MEKK2wt confirm: 125; MEKK2mut-MEK5: 9; MEKK3 confirm: 100

Results for COc1ccccc1NC(=O)c1cccc2c(Br)cccc12 ?
T cruzi repl: -23; MEKK2 mut-MEK5: 12; MEKK2wt PB1 HTS: 108; MEKK3 PB1 HTS: 110; HCV NS3 hel inh: 6; DNA FID counter: -24

How did COc1ccc2[nH]c(=O)c(CNC3CCCCC3)cc2c1 do in these assays?
T cruzi repl: -6; MEKK2 mut-MEK5: -8; MEKK2wt PB1 HTS: 87; MEKK3 PB1 HTS: 78*[inhibitor]; HCV NS3 hel inh: 3; DNA FID counter: -2; MEKK2wt confirm: 91; MEKK2mut-MEK5: -14; MEKK3 confirm: 85

What do the screens show for `CC(=O)Nc1sc(/C(C#N)=C/c2ccc(Cl)c(Cl)c2)nc1-c1ccc(C)cc1`?
T cruzi repl: 10; MEKK2 mut-MEK5: 104*; MEKK2wt PB1 HTS: 25*; MEKK3 PB1 HTS: 118; HCV NS3 hel inh: -8; DNA FID counter: -1; MEKK2wt confirm: 87; MEKK2mut-MEK5: -13; MEKK3 confirm: 99

How did CC(=O)N(C)c1ccc(NCc2cc(=O)oc3cc(C)c(O)cc23)cc1 do in these assays?
T cruzi repl: 4; MEKK2 mut-MEK5: -1; MEKK2wt PB1 HTS: 100; MEKK3 PB1 HTS: 103; HCV NS3 hel inh: -3; DNA FID counter: -11
